These results are taken from ChEMBL document CHEMBL2040734, “Benzothiazoles: search for anticancer agents” (2012).

The term GI50 denotes the concentration at which growth is held to half of that of the control. Read a low GI50 as greater sensitivity of the cells. Usually TGI stands for the concentration giving total growth inhibition. A lower TGI goes with greater sensitivity of the cells.

Format in all cases: functional
Experiment [1] deals with MDA-MB-231. The experiment in a line: Cytotoxicity against human MDA-MB-231 cells assessed as cell growth at 100 uM after 48 hrs by sulforhodamine B assay. Particulars: MDA-MB-231, 48 h, read-out: Activity. (In SRB staining, fixed cells bind dye roughly in proportion to their protein.)
Experiment [2] relates to HT-29. The experiment in a line: Cytotoxicity against human HT-29 cells assessed as cell growth at 0.01 uM after 48 hrs by sulforhodamine B assay. The settings on record: HT-29, 48 h, read-out: Activity. Put shortly: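 Five-dose NCI panel run at 0.01, 0.1, 1, 10 and 100 µM. Cells were in RPMI 1640 with 5% FBS and 2 mM L-glutamine, seeded at 5000–40,000 cells/well and pre-incubated 24 h. Drug was diluted from a DMSO stock into medium with 50 µg/ml gentamicin. Exposure was 48 h at 37 °C, 5% CO2. Cells were fixed with cold TCA and stained with 0.4% SRB, read at 515 nm. Percent growth came from time-zero, control and test absorbances.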

For experiment [3], the system named is PC-3. The experiment in a line: Cytotoxicity against human PC3 cells assessed as cell growth at 1 uM after 48 hrs by sulforhodamine B assay. Particulars: PC-3, 48 h, read-out: Activity.
Experiment [4] concerns U-251. The experiment in a line: Cytotoxicity against human U251 cells assessed as cell growth at 10 '-5 M after 48 hrs by sulforhodamine B assay. Particulars: U-251, 48 h, read-out: Activity.
For experiment [5], the system named is SF-295. The experiment in a line: Cytotoxicity against human SF295 cells assessed as cell growth at 0.1 uM after 48 hrs by sulforhodamine B assay. The settings on record: SF-295, 48 h, read-out: Activity.
Experiment [6] has as its system SNB-75. The experiment in a line: Cytotoxicity against human SNB75 cells assessed as cell growth at 10 uM after 48 hrs by sulforhodamine B assay. Particulars: SNB-75, 48 h, read-out: Activity.
Experiment [7] has as its system NCI-H226. The experiment in a line: Cytotoxicity against human NCI-H226 cells assessed as cell growth at 1 uM after 48 hrs by sulforhodamine B assay. Particulars: NCI-H226, 48 h, read-out: Activity.
Experiment [8] has as its system NCI-H226. The experiment in a line: Cytotoxicity against human NCI-H226 cells assessed as cell growth at 0.1 uM after 48 hrs by sulforhodamine B assay. The settings on record: NCI-H226, 48 h, read-out: Activity.
Experiment [9] concerns HOP-92. The experiment in a line: Growth inhibition of human HOP92 cells after 48 hrs by sulforhodamine B assay. Particulars: HOP-92, 48 h. In short, it runs like this: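 Adherent NCI-60 lines were grown in RPMI 1640 with 5% FBS and 2 mM L-glutamine, plated at 5000–40,000 cells/well and preincubated 24 h. They were then exposed to five concentrations (0.01–100 µM, from a DMSO stock) for 48 h at 37 °C, 5% CO2. Cells were fixed with cold TCA (10% final, 60 min, 4 °C) and stained with 0.4% SRB. Dye was solubilized in 10 mM Tris base and A515 read. GI50 was derived from time-zero, control and treated absorbances.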

Experiment [10] relates to NCI-H226. The experiment in a line: Cytotoxicity against human NCI-H226 cells assessed as cell growth at 100 uM after 48 hrs by sulforhodamine B assay. The settings on record: NCI-H226, 48 h, read-out: Activity.
Experiment [11] relates to NCI-H226. The experiment in a line: Cytotoxicity against human NCI-H226 cells assessed as cell growth at 10 uM after 48 hrs by sulforhodamine B assay. Particulars: NCI-H226, 48 h, read-out: Activity.

On to `Cc1ccc2nc(Nc3c(C)cccc3C)sc2c1`, for which the growth at 100 µM in experiment [1] was -6%. Further, in experiment [2], the growth at 0.01 µM is 98%. Further, in [3], the growth at 1 µM worked out at 68%. Further, the growth at 10 µM in experiment [4] turned out to be 34%; in [6] it was 36%. In addition, the growth at 0.1 µM in experiment [5] came out at 88%.
For `Clc1cccc(Cl)c1Nc1nc2cccc(Cl)c2s1`, the growth at 100 µM in experiment [1] is -70%; in experiment [10] it was -72%. The growth at 0.01 µM in experiment [2] was found to be 100%. The growth at 1 µM was -9% in experiment [7] and 38% in experiment [3]. The growth at 0.1 µM in experiment [8] came to 45%; in experiment [5], 82%. Moreover, in experiment [9], it took 71.8 nM to inhibit growth by half (GI50). Also, the TGI in experiment [9] was found to be 690 nM. The CC50 in [9] (read-out: LC50 (the source's name)) was 3610 nM. Further, the values for the growth at 10 µM in experiment [6] and in experiment [11] were -32% and -83%, respectively.
